{
  "source": "paper PMC8760168",
  "about": "(Current drug metabolism, 2021)",
  "key": {"[1]": {"assay": "Phase II stability assay, glucuronidation, human liver S9", "assay_type": "in vitro ADME", "conditions": "human liver S9, UDP-GlcUA, alamethicin, saccharolactone, 10 μM", "outline": "(§1)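 Glucuronidation: test compound 10 μM in phosphate buffer pH 7.4 with UDP-glucuronic acid, saccharic-1,4-lactone, MgCl2 and alamethicin, 37°C. Started with human or mouse liver S9 (0.5 mg/mL protein). Short assay sampled 0–120 min; long assay (mouse) sampled 1–24 h. Quenched in acetonitrile with internal standard, then LC-MS/MS. t1/2 from ln area ratio. Long assay: first-order k from glucuronide area ratio. Two independent assays, triplicate.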"}, "CYP3A4": {"biological_target": "CYP3A4 (Homo sapiens, UniProt P08684)", "sequence (P08684 whole entry)": "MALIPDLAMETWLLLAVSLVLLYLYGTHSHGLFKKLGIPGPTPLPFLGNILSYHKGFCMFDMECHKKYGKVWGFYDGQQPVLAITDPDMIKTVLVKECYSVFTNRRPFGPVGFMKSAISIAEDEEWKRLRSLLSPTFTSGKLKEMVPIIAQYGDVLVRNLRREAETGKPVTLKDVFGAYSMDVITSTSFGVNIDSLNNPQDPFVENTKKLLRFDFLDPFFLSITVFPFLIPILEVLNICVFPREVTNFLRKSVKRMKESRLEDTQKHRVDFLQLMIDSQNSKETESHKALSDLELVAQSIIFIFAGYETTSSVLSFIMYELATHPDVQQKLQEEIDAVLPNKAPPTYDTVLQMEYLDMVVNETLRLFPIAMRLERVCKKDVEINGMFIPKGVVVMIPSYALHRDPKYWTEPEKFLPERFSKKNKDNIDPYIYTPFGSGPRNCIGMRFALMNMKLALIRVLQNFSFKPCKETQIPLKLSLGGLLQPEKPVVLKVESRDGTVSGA", "assay": "CYP3A4 inhibition assay", "conditions": "recombinant CYP3A4, fluorescent substrate"}, "[2]": {"assay": "Phase II stability assay, glucuronidation, mouse liver S9", "assay_type": "in vitro ADME", "outline": "as §1"}, "[3]": {"assay": "Phase I microsomal stability assay, rat liver microsomes", "assay_type": "in vitro ADME", "conditions": "NADPH, 10 μM, 0.5 mg/mL protein, two hours", "outline": "(§2)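 Test compound at 10 μM in phosphate buffer pH 7.4 with NADPH regenerating system, preincubated 5 min at 37°C. Started with dog, mouse or rat liver microsomes or human liver fraction (0.5 mg/mL protein).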"}, "[4]": {"assay": "Quantification of MIDD0301 and MIDD0301 metabolites in urine and feces", "assay_type": "in vivo, Swiss Webster mice", "conditions": "for Feces & Urine (%) 0-48 hours / Feces (%) 0-24 hours / Feces (%) 24-48 hours / Urine (%) 0-24 hours / Urine (%) 24-48 hours: % of moles of MIDD0301 administered", "outline": "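Seven-week-old female mice housed singly in metabolic cages; n = 3 per route. Dosing: oral 750 μg, IP 750 μg (50% propylene glycol/PBS) or IV 250 μg (PBS). Urine and feces collected at 0–24 and 24–48 h and stored at −20°C. Extracted with internal standards, ultrafiltered, then C18 LC-MS/MS with positive MRM against synthesized-standard calibration curves. Reported as % of moles administered.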"}, "[5]": {"assay": "Imaging mass spectrometry of lung after oral administration", "assay_type": "in vivo, Swiss Webster mice", "conditions": "25 mg/kg oral, lungs harvested after 1 h, 50 μm resolution", "outline": "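Female Swiss Webster mice dosed orally. Lungs excised, frozen briefly on dry-ice vapour, stored at −80°C, then equilibrated to −20°C for 30 min. 20-micron cryosections thaw-mounted, rinsed with 0.1% TFA and dried 1 h. 2,5-Dihydroxyacetophenone matrix (50 mg/mL) sprayed in layers. MALDI-TOF/TOF in reflectron MS/MS mode, transitions m/z 416>372 and 416>331.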"}, "[6]": {"assay": "Phase II stability assay, glucosidation, mouse liver S9", "assay_type": "in vitro ADME", "conditions": "mouse liver S9, UDP-Glc", "outline": "(§3)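 Glucosidation: test compound 10 μM in phosphate buffer pH 7.4 with UDP-glucose, gluco-1,5-lactone, MgCl2 and alamethicin, 37°C. Started with mouse liver or kidney S9 (0.5 mg/mL protein). Sampled 0–120 min; long assay (kidney) sampled 1–24 h. Quenched in acetonitrile with internal standard, then LC-MS/MS. t1/2 from ln area ratio. Long assay: first-order k from glucoside area ratio. Two independent assays, triplicate.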"}, "GABAA receptors": {"biological_target": "GABAA receptors", "conditions": "read-out: receptor affinity (EC50); no reference given; cited from earlier work"}, "[7]": {"assay": "Phase I microsomal stability assay, dog liver microsomes", "assay_type": "in vitro ADME", "conditions": "NADPH, 10 μM, 0.5 mg/mL protein, two hours", "outline": "as §2"}, "[8]": {"assay": "Pharmacokinetic studies in mice", "assay_type": "in vivo, Swiss Webster mice", "outline": "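Six-week-old female mice given 25 mg/kg by gavage (2% PEG in 2% aqueous HPMC), 25 mg/kg IP (50% propylene glycol/50% PBS pH 7.2) or 1 mg/kg tail vein (PBS pH 7.2). Blood, lung and non-perfused brain taken at 10–1,440 min, n = 4 (oral, IP) or 8 (IV). Methanol extraction with internal standard, then LC-MS/MS. Two-compartment model; half-lives from elimination rates.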"}, "[9]": {"conditions": "cited from earlier work"}, "[10]": {"assay": "Phase II stability assay, glucosidation, mouse kidney S9", "assay_type": "in vitro ADME", "conditions": "mouse kidney S9, UDP-Glc", "outline": "as §3"}, "[11]": {"conditions": "repeated high dose exposure in rodents; cited from earlier work"}, "[12]": {"assay": "Phase I microsomal stability assay, mouse liver microsomes", "assay_type": "in vitro ADME", "conditions": "NADPH, 10 μM, 0.5 mg/mL protein, two hours", "outline": "as §2"}, "[13]": {"conditions": "neutral pH; cited from earlier work"}, "[14]": {"assay": "Phase I microsomal stability assay, human liver fraction", "assay_type": "in vitro ADME", "conditions": "NADPH, 10 μM, 0.5 mg/mL protein, two hours", "outline": "as §2"}, "[15]": {"conditions": "four hours; cited from earlier work"}},
  "note": "“And” between values parts separate entries of the source, which are not always exact repeats. Equal values may be shown once.",
  "data": [
    {"compound": "C[C@H]1N=C(c2ccccc2F)c2cc(Br)ccc2-n2cnc(C(=O)O)c21", "note": "[MIDD0301]", "values": [
      {"measurement": "half-life, conversion to glucuronide", "setting": "[1]", "result": 4, "unit": "h"},
      {"measurement": "% inhibition of CYP3A4 activity", "setting": "CYP3A4; 10 μM", "result": "less than 1%"},
      {"measurement": "half-life, conversion to glucuronide", "setting": "[2]; mouse liver S9, UDP-GlcUA, alamethicin, saccharolactone, 10 μM", "result": 2.38, "unit": "h"},
      {"measurement": "reaction rate, formation of MIDD0301 glucuronide (first order kinetics)", "setting": "[2]; mouse liver S9, monitored for 8 h", "result": 0.0042, "unit": "min⁻¹"},
      {"measurement": "metabolic conversion of MIDD0301", "setting": "[3]", "result": "not observed"},
      {"measurement": "Feces & Urine (%) 0-48 hours", "setting": "[4]; IP, 750 μg", "result": "43.9 ± 6.24", "unit": "%"},
      {"measurement": "Feces (%) 0-24 hours", "setting": "[4]; IP, 750 μg", "result": "43.2% and 43.2 ± 5.9%"},
      {"measurement": "Feces (%) 24-48 hours", "setting": "[4]; IP, 750 μg", "result": "0.3 ± 0.1", "unit": "%"},
      {"measurement": "Urine (%) 0-24 hours", "setting": "[4]; IP, 750 μg", "result": "0.3% and 0.3 ± 0.2%"},
      {"measurement": "Urine (%) 24-48 hours", "setting": "[4]; IP, 750 μg", "result": "0.1 ± 0.04", "unit": "%"},
      {"measurement": "Feces & Urine (%) 0-48 hours", "setting": "[4]; IV, 250 μg", "result": "32% and 32.0 ± 3.7%"},
      {"measurement": "Feces (%) 0-24 hours", "setting": "[4]; IV, 250 μg", "result": "30.4% and 30.4 ± 3.4%"},
      {"measurement": "Feces (%) 24-48 hours", "setting": "[4]; IV, 250 μg", "result": "1.2 ± 0.2", "unit": "%"},
      {"measurement": "Urine (%) 0-24 hours", "setting": "[4]; IV, 250 μg", "result": "0.4% and 0.4 ± 0.1%"},
      {"measurement": "Urine (%) 24-48 hours", "setting": "[4]; IV, 250 μg", "result": "<LOD"},
      {"measurement": "Feces & Urine (%) 0-48 hours", "setting": "[4]; oral, 750 μg", "result": "55.1% and 55.1 ± 5.7%"},
      {"measurement": "Feces (%) 0-24 hours", "setting": "[4]; oral, 750 μg", "result": "54.3% and 54.3 ± 5.2%"},
      {"measurement": "Feces (%) 24-48 hours", "setting": "[4]; oral, 750 μg", "result": "0.7% and 0.7 ± 0.4%"},
      {"measurement": "Urine (%) 0-24 hours", "setting": "[4]; oral, 750 μg", "result": "0.1% and 0.1 ± 0.01%"},
      {"measurement": "Urine (%) 24-48 hours", "setting": "[4]; oral, 750 μg", "result": "<LOD"},
      {"measurement": "bioavailability", "setting": "[4]; oral, from unconjugated MIDD0301 excreted, 32% IV versus 55.1% oral", "result": "≤ 77", "unit": "%"},
      {"measurement": "spatial distribution in mouse lung (IMS)", "setting": "[5]", "result": "uniform distribution"},
      {"measurement": "conversion of MIDD0301 (glucosidation)", "setting": "[6]", "result": "did not observe conversion"},
      {"measurement": "EC50", "setting": "GABAA receptors", "result": 72, "unit": "nM"},
      {"measurement": "metabolic conversion of MIDD0301", "setting": "[7]", "result": "not observed"},
      {"measurement": "half-lives", "setting": "[8]; 1 mg/kg IV tail vein injection, blood, lung, brain", "result": "1 to 2", "unit": "h"},
      {"measurement": "tolerability of tail vein injection", "setting": "[8]; 1 mg/kg IV, aqueous solution", "result": "well-tolerated without signs of irritation"},
      {"measurement": "signs of toxicity", "setting": "[8]; 25 mg/kg IP, throughout the study", "result": "no signs of toxicity"},
      {"measurement": "blood concentration after 24 h", "setting": "[8]; 25 mg/kg oral", "result": 12, "unit": "nM"},
      {"measurement": "brain concentration after 24 h", "setting": "[8]; 25 mg/kg oral", "result": "less than 3 nM"},
      {"measurement": "lung concentration after 24 h", "setting": "[8]; 25 mg/kg oral", "result": "less than 3 nM"},
      {"measurement": "tmax", "setting": "[8]; 25 mg/kg oral gavage", "result": 0.333, "unit": "h"},
      {"measurement": "brain concentration as % of the corresponding blood concentrations", "setting": "[8]; 25 mg/kg oral, non-perfused brains", "result": "less than 7%"},
      {"measurement": "half-lives for blood and lung", "setting": "[8]; 25 mg/kg oral, based on calculated elimination rates, two compartment model", "result": "4 to 5", "unit": "h"},
      {"measurement": "drug half-life in blood, lung, and brain", "setting": "[8]; IP administration", "result": "4 to 6", "unit": "h"},
      {"measurement": "drug half-life in blood, lung, and brain", "setting": "[8]; oral administration", "result": "4 to 6", "unit": "h"},
      {"measurement": "brain absorption", "setting": "[9]", "result": "very little"},
      {"measurement": "central nervous system effects", "setting": "[9]; high single or repeated dosing", "result": "no observed central nervous system effects"},
      {"measurement": "reaction rate, formation of MIDD0301 glucoside", "setting": "[10]", "result": 0.0038, "unit": "min⁻¹"},
      {"measurement": "half-life, glucosidation", "setting": "[10]; 10 μM", "result": 4.93, "unit": "h"},
      {"measurement": "adverse effects", "setting": "[11]", "result": "did not cause any adverse effects"},
      {"measurement": "metabolic conversion of MIDD0301", "setting": "[12]", "result": "not observed"},
      {"measurement": "aqueous solubility", "setting": "[13]", "result": "high"},
      {"measurement": "metabolic conversion of MIDD0301", "setting": "[14]", "result": "not observed"}
    ]},
    {"compound": "C#Cc1ccc2c(c1)C(c1ccccc1F)=N[C@H](C)c1c(C(=O)NC)ncn1-2", "note": "[MP-III-022]", "values": [
      {"measurement": "metabolic stability", "setting": "[15]", "result": "stable"}
    ]},
    {"compound": "C#Cc1ccc2c(c1)C(c1ccccc1F)=N[C@H](C)c1c(C(=O)OCC)ncn1-2", "note": "[SH-053-2’F-R-CH3]", "values": [
      {"measurement": "metabolic stability", "setting": "[15]", "result": "metabolized fully within four hours"}
    ]},
    {"compound": "Cc1c(O)cccc1C(=O)N[C@@H](CSc1ccccc1)[C@H](O)CN1C[C@H]2CCCC[C@H]2C[C@H]1C(=O)NC(C)(C)C", "note": "[nelfinavir, reference compound]", "values": [
      {"measurement": "inhibition of CYP3A4 activity", "setting": "CYP3A4; 100 μM", "result": "completely inhibited"}
    ]}
  ]
}
